By half-life is commonly meant the time needed for the level to fall by half in the phase considered.

SMILES strings stand for the structures. Activity calls are given as the source filed them.

This is an account of results in ChEMBL document CHEMBL5252518, “Correlation of in Situ Oxazolidine Formation with Highly Synergistic Cytotoxicity and DNA Cross-Linking in Cancer Cells from Combinations of Doxorubicin and Formaldehyde” (J Med Chem, 2016).

Series [1] in a line: Half life of compound. The series is classed as physicochemical.
Series [2] has as its system NCI/ADR-RES. Put plainly: Cytotoxicity against doxorubicin-resistant human NCI/ADR-RES cells assessed as inhibition of cell growth incubated for 3 hrs by crystal violet staining assay. The series is classed as functional, cell-based.
Series [3] has as its system NCI/ADR-RES. The experiment in a line: Cytotoxicity against doxorubicin-resistant human NCI/ADR-RES cells assessed as inhibition of cell growth incubated for 3 hrs in presence of pig liver esterase by crystal violet staining assay. The series is classed as functional, cell-based.
Series [4] deals with NCI/ADR-RES. The experiment in a line: Cytotoxicity against doxorubicin-resistant human NCI/ADR-RES cells assessed as fold change in IC50 incubated for 3 hrs in presence of pig liver esterase by crystal violet staining assay. The series is classed as functional.
Series [5] deals with NCI/ADR-RES. The experiment in a line: Cytotoxicity against doxorubicin-resistant human NCI/ADR-RES cells assessed as fold change in IC50 incubated for 3 hrs in presence of pig liver esterase by crystal violet staining assay relative to Doxsaliform. The series is classed as functional.
Series [6] can be described thus: Prodrug conversion in pig liver assessed as esterase-mediated Doxazolidine formation by measuring its half life at 1 uM by HPLC analysis. The series is classed as ADME, tissue-based, Sus scrofa.
For series [7], the system named is DNA. Put plainly: Induction of DNA interstrand cross-linking in hydrogen peroxide induced human NCI/ADR-RES cells assessed as decrease in comet tail density at 10 uM incubated for 90 mins by comet assay. The series is classed as functional, cell-based.
Series [8] has as its system DNA. The experiment in a line: Induction of DNA (unknown origin) expressed in Escherichia coli DH5alpha interstrand cross-linking assessed as inhibition of NotI-induced DNA digestion at 1.5 to 8 uM incubated for 30 mins by agarose gel electrophoresis based restriction endonuclease digestion assay. The series is classed as functional. The settings on record: dose 1.5-8 µM.

Series [9] in a line: Genotoxicity in doxorubicin-sensitive human MIA PaCa-2 cells assessed as increase in tail DNA density at 250 uM incubated for 90 mins by comet assay. The series is classed as toxicity, cell-based. The settings on record: mia paca-2, 1.5 h. An outline of the steps: (§1)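 Alkaline single-cell gel electrophoresis (comet) assay. A bulk population of cells was trypsinized, then split into treatment groups and treated in suspension for 90 min. After the drug was removed, cells were promptly embedded in agarose, lysed and electrophoresed under alkaline conditions. Gels were then stained, and the stain density in the comet tail was scored as DNA strand-break content.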

The nature of series [10]: Genotoxicity in doxorubicin-sensitive human MIA PaCa-2 cells assessed as increase in tail DNA density at 10 uM incubated for 90 mins by comet assay. The settings on record: mia paca-2, 1.5 h. The series is classed as toxicity, cell-based. In outline:
as §1

The test system of series [11] is MIA PaCa-2. Put plainly: Cytotoxicity against doxorubicin-sensitive human MIA PaCa-2 cells assessed as inhibition of cell growth incubated for 90 mins by crystal violet staining assay. The series is classed as functional, cell-based. To be noted: MIA PaCa-2, 1.5 h.
Series [12] concerns NCI/ADR-RES. The experiment in a line: Cytotoxicity against doxorubicin-resistant human NCI/ADR-RES cells assessed as inhibition of cell growth incubated for 90 mins by crystal violet staining assay. The series is classed as functional, cell-based. The settings on record: 1.5 h.
The subject of series [13] is DNA. Put plainly: Induction of DNA (unknown origin) expressed in Escherichia coli DH5alpha interstrand cross-linking assessed as inhibition of NdeI-induced DNA digestion at 1.5 to 8 uM incubated for 30 mins by agarose gel electrophoresis based restriction endonuclease digestion assay. The series is classed as functional. To be noted: dose 1.5-8 µM.
Series [14] in a line: Genotoxicity in doxorubicin-resistant human NCI/ADR-RES cells assessed as increase in tail DNA density at 250 uM incubated for 90 mins by comet assay. The series is classed as toxicity, cell-based. The settings on record: 1.5 h. An outline of the steps: as §1
The nature of series [15]: Genotoxicity in doxorubicin-resistant human NCI/ADR-RES cells assessed as increase in tail DNA density at 10 uM incubated for 90 mins by comet assay. The series is classed as toxicity, cell-based. To be noted: 1.5 h. In outline: as §1
The test system of series [16] is MIA PaCa-2. The experiment in a line: Cytotoxicity against doxorubicin-sensitive human MIA PaCa-2 cells assessed as inhibition of cell growth incubated for 30 mins by crystal violet staining assay. To be noted: MIA PaCa-2, 0.5 h.
The nature of series [17]: Genotoxicity in doxorubicin-sensitive human MIA PaCa-2 cells assessed as increase in DNA damage at 100 uM incubated for 90 mins by comet assay. The series is classed as toxicity, cell-based. The settings on record: mia paca-2, 1.5 h. In outline:
(§2)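 Cells were trypsinized as one bulk population, split into treatment groups and drug-treated in suspension for 90 min. They were then promptly embedded in agarose, lysed and electrophoresed under alkaline conditions (alkaline single-cell gel electrophoresis). After staining, DNA strand breaks were scored as comet tail stain density.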

Series [18] is described as follows: Genotoxicity in doxorubicin-resistant human NCI/ADR-RES cells assessed as increase in DNA damage at 100 uM incubated for 90 mins by comet assay. The series is classed as toxicity, cell-based. The settings on record: 1.5 h. An outline of the steps:
as §2

Series [19] has as its system NCI/ADR-RES. The experiment in a line: Induction of DNA damage in hydrogen peroxide induced human NCI/ADR-RES cells assessed as increase in comet tail density at 100 uM incubated for 90 mins by comet assay. The series is classed as functional, cell-based.
For series [20], the system named is MIA PaCa-2. Put plainly: Synergistic cytotoxicity against doxorubicin-sensitive human MIA PaCa-2 cells assessed as cell survival incubated for 90 mins in presence of formaldehyde by crystal violet staining assay. The series is classed as functional. To be noted: 1.5 h.
The test system of series [21] is MIA PaCa-2. Put plainly: Synergistic cytotoxicity against doxorubicin-sensitive human MIA PaCa-2 cells assessed as fold change in IC50 incubated for 90 mins in presence of formaldehyde by crystal violet staining assay. The series is classed as functional. The settings on record: 1.5 h.
Series [22] concerns NCI/ADR-RES. The experiment in a line: Cytotoxicity against doxorubicin-resistant human NCI/ADR-RES cells assessed as inhibition of cell growth incubated for 30 mins by crystal violet staining assay. The series is classed as functional, cell-based. The settings on record: 0.5 h.
Series [23] deals with MIA PaCa-2. The experiment in a line: Synergistic cytotoxicity against doxorubicin-sensitive human MIA PaCa-2 cells assessed as combination index incubated for 90 mins in presence of formaldehyde by crystal violet staining assay. The series is classed as functional. To be noted: 1.5 h.
The test system of series [24] is NCI/ADR-RES. Put plainly: Synergistic cytotoxicity against doxorubicin-resistant human NCI/ADR-RES cells assessed as combination index incubated for 90 mins in presence of formaldehyde by crystal violet staining assay. The settings on record: 1.5 h.
Series [25] relates to NCI/ADR-RES. Put plainly: Synergistic cytotoxicity against doxorubicin-resistant human NCI/ADR-RES cells assessed as fold change in IC50 incubated for 90 mins in presence of formaldehyde by crystal violet staining assay. To be noted: 1.5 h.
The subject of series [26] is NCI/ADR-RES. The experiment in a line: Synergistic cytotoxicity against doxorubicin-resistant human NCI/ADR-RES cells assessed as fold change in IC50 incubated for 30 mins in presence of formaldehyde by crystal violet staining assay. To be noted: 0.5 h.
In series [27] the test system is NCI/ADR-RES. Put plainly: Synergistic cytotoxicity against doxorubicin-resistant human NCI/ADR-RES cells assessed as fold change in IC50 incubated for 90 mins in presence of formaldehyde low concentration by crystal violet staining assay. The settings on record: 1.5 h.
The subject of series [28] is MIA PaCa-2. The experiment in a line: Synergistic cytotoxicity against doxorubicin-sensitive human MIA PaCa-2 cells assessed as inhibition of cell growth incubated for 90 mins in presence of formaldehyde by crystal violet staining assay. To be noted: MIA PaCa-2, 1.5 h. The series is classed as functional, cell-based.
For series [29], the system named is MIA PaCa-2. Put plainly: Synergistic cytotoxicity against doxorubicin-sensitive human MIA PaCa-2 cells assessed as inhibition of cell growth incubated for 90 mins in presence of epirubicin by crystal violet staining assay. To be noted: MIA PaCa-2, 1.5 h.

In [1], `COc1cccc2c1C(=O)c1c(O)c3c(c(O)c1C2=O)C[C@@](O)(C(=O)CO)C[C@@H]3O[C@H]1C[C@H](NCNC(=O)c2ccccc2O)[C@H](O)[C@H](C)O1` yielded a half-life of 57 min. The IC50 in series [2] stood at 800000 nM.
With `CCCCCOC(=O)Nc1ccc(COC(=O)N2CO[C@@H]3[C@H](C)O[C@@H](O[C@H]4C[C@](O)(C(=O)CO)Cc5c(O)c6c(c(O)c54)C(=O)c4c(OC)cccc4C6=O)C[C@@H]32)cc1`, the IC50 in [2] was 2000 nM; in [3], 3 nM. Also, the entries for the “fold change (FC)” value in series [4] and in series [5] were 30 and 25, respectively. Further, in series [6], the t1/2 was 24 min.
Consider `COc1cccc2c1C(=O)c1c(O)c3c(c(O)c1C2=O)C[C@@](O)(C(=O)CO)C[C@@H]3O[C@H]1C[C@@H]2NCO[C@@H]2[C@H](C)O1` [DOXAZOLIDINE], for which the result in [7], in series [8] and in series [13] was Active. Further, the Activity result in [9], in series [10], in series [14] and in series [15] was “Non-Toxic” in each case. For the same compound, the IC50 in series [11] (read-out: IC50) was 22 nM; in [11] (read-out: pIC50 (converted)) it was 20 nM; in [12] (read-out: IC50), 48 nM; in [12] (read-out: pIC50 (converted)) it was 50.1 nM; in [16], 51000 nM.
As to `COc1cccc2c1C(=O)c1c(O)c3c(c(O)c1C2=O)C[C@@](O)(C(=O)CO)C[C@@H]3O[C@H]1C[C@H](N)[C@H](O)[C@H](C)O1` [DOXORUBICIN], the outcome in series [8], in [19] and in series [13] was Active. Moreover, the figures for the Activity entry in series [17], in series [18] and in series [20] were “Toxic”, “Toxic” and 75%, respectively. In addition, the IC50 was 66000 nM in [11] (read-out: IC50); 63100 nM in series [11] (read-out: pIC50 (converted)); 620 nM in series [12] (read-out: IC50); 617 nM in series [12] (read-out: pIC50 (converted)); 4000 nM in series [16]; 220000 nM in [22]. Further, the “fold change (FC)” value in [21] was 3.5; in series [25], 55; in series [26], 9; in [27] it was 2.5. The CI in [23] is given as 0.4; in series [24] it was 0.02.
For `COc1cccc2c1C(=O)c1c(O)c3c(c(O)c1C2=O)C[C@@](O)(C(=O)CO)C[C@@H]3O[C@H]1C[C@H](N)[C@@H](O)[C@H](C)O1` [EPIRUBICIN], the Activity entry in series [17] and in [18] was “Toxic” each time. The IC50 is above 100000 nM in series [11] (read-out: IC50), 630 nM in series [12] (read-out: IC50), 631 nM in series [12] (read-out: pIC50 (converted)) and 500 nM in [28]. For the same compound, the result in series [19] was Active.
Turning to `C=O` [FORMALDEHYDE], the IC50 was 610000 nM in series [11] (read-out: IC50); 631000 nM in [11] (read-out: pIC50 (converted)); 530000 nM in series [12] (read-out: IC50); 501000 nM in series [12] (read-out: pIC50 (converted)); 600000 nM in series [22]; 500 nM in series [29].
